Data set [1] concerns Serum. In words: Drug level in Gunn rat serum at 100 mg/kg coadministered with ritonavir measured on day 2. Also on record: dose 100 mg/kg. The data set is classed as ADME, organism-based. The settings on record: in vivo. In short, it runs like this:
(§1)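 Gunn rats (n = 8-10 per arm) dosed orally with compound in 5% ethanol/95% propylene glycol with p-toluenesulfonic acid, together with 50 mg/kg RTV. Plasma was sampled 4 h after the first and second doses. Drug was measured by HPLC and bilirubin […]. Change in bilirubin (mg/dL) reported as mean with SD.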

Data set [2] deals with Rattus norvegicus. In words: Toxicity in Gunn rat assessed as unconjugated-bilirubin level at 100 mg/kg coadministered with ritonavir measured on day 1. The settings on record: in vivo. The data set is classed as organism-based. Also on record: dose 100 mg/kg. In short, it runs like this:
as §1

Data set [3] has as its system Human immunodeficiency virus 1. In words: Antiviral activity against wild-type HIV1 pNL4-3 infected in human MT4 cells after 5 days by MTT assay in presence of 50% human serum. The data set is classed as functional, organism-based. The settings on record: Human immunodeficiency virus 1, MT4, 120 h.
Data set [4] concerns Rattus norvegicus. The data set is described as follows: Toxicity in po dosed Gunn rat assessed as hyperbilirubinemia. The data set is classed as organism-based. The settings on record: in vivo. In outline:
as §1

The test system of data set [5] is Human immunodeficiency virus 1. The data set is described as follows: Antiviral activity against wild-type HIV1 pNL4-3 infected in human MT4 cells after 5 days by MTT assay. The data set is classed as functional, organism-based. The settings on record: Human immunodeficiency virus 1, MT4, 120 h. In general terms: Formazan colour is commonly taken as a measure of viable cells.

Data set [6] deals with Rattus norvegicus. The data set is described as follows: Toxicity in Gunn rat assessed as unconjugated-bilirubin level at 100 mg/kg coadministered with ritonavir measured on day 2. It counts as organism-based. Also on record: dose 100 mg/kg. The settings on record: in vivo. In outline:
as §1

In data set [7] the test system is Human immunodeficiency virus 1. In words: Antiviral activity against HIV1 bearing protease gene with A17 mutation infected in human MT4 cells after 5 days by MTT assay. The settings on record: Human immunodeficiency virus 1, MT4, 120 h. It counts as functional, organism-based. In short, it runs like this:
(§2)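 HIV-1 A17 mutant clone carrying protease mutations L10F, V32I, M46I, I47V, Q58E and I84V, generated by in vitro serial passage under LPV/RTV. EC50 was determined in MT-4 cells. Wild-type reference strain was HIV-1 pNL4-3.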

In data set [8] the test system is Human immunodeficiency virus 1. The data set is described as follows: Fold resistance, ratio of EC50 for HIV1 bearing protease gene with A17 mutation to EC50 for wild-type HIV1 pNL4-3. It counts as functional. In short, it runs like this:
as §2

In data set [9] the test system is Serum. The data set is described as follows: Drug level in Gunn rat serum at 100 mg/kg coadministered with ritonavir measured on day 1. The data set is classed as ADME, organism-based. On the set-up: dose 100 mg/kg. The settings on record: in vivo. In outline: as §1
A short description of data set [10]: AUC in dog at 5 mg/kg, po. It counts as ADME, organism-based, Canis lupus familiaris. On the set-up: dose 5 mg/kg, route oral. The settings on record: plasma. In short, it runs like this: (§3)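 Male and female beagle dogs (n = 3) given oral gavage doses formulated as 5 mg/mL solutions in 5% dextrose with 20% ethanol, 30% propylene glycol and methanesulfonic acid, alone or with RTV (2.5 or 5 mg/kg). Plasma was taken at 12 time points over 12 h, extracted with ethyl acetate/hexane and analysed by reversed-phase HPLC with internal standard. AUC in µg·h/mL; Cmax and C12h in µg/mL.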

The nature of data set [11]: AUC in dog at 2.5 mg/kg. It counts as ADME, organism-based, Canis lupus familiaris. The settings on record: plasma. Also on record: dose 2.5 mg/kg. In outline: as §3

The EC50 is the concentration needed to bring the measured effect to its halfway point. As for `COC(=O)N[C@H](C(=O)NN(Cc1ccc(-c2ccccn2)cc1)C[C@H](O)[C@H](Cc1ccccc1)NC(=O)[C@@H](N1CCN(Cc2cccc(C)n2)C1=O)C(C)(C)C)C(C)(C)C`, the figures for the Drug uptake in the data set on Serum [1] and in the data set on Serum [9] were 8.88 µg/mL and 8.87 µg/mL, respectively. The Activity with Rattus norvegicus [2] was 0.536 mg/dL; with Rattus norvegicus [4], “Toxic”; in the data set with Rattus norvegicus [6], 0.685 mg/dL. The EC50 worked out at 30 nM in [3], 2 nM in data set [5] and 17 nM in [7]. For the same compound, in data set [8], the “Ratio EC50” value was found to be 9.
A word on the AUC: it is the area under the concentration-time curve, a measure of exposure. Read a low AUC as low exposure. On to `CC(C)c1nc(CN(C)C(=O)N[C@H](C(=O)N[C@@H](Cc2ccccc2)C[C@H](O)[C@H](Cc2ccccc2)NC(=O)OCc2cncs2)C(C)C)cs1` [RITONAVIR], for which the AUC was 8800 ng·h/mL in data set [10] and 1560 ng·h/mL in [11].

Source of the values: ChEMBL document CHEMBL1153436, “2-Pyridyl P1'-substituted symmetry-based human immunodeficiency virus protease inhibitors (A-792611 and A-790742) with potential for convenient dosing and reduced side effects” (J Med Chem, 2009).
